KCNK3 block: human KCNK3 channel inhibitors, primary screen, CHO cells, FluxOR thallium flux, B-score; Potassium channel subfamily K member 3 (Homo sapiens), O14649; FluxOR fluorescence; active compounds read low; B-score at 10 µM; 340,000 tested, 0.84% active;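 active = B-score under library mean minus 4 SD, starting fluorescence ratio at most library mean plus 5 SD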;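 note: more negative B-score means stronger inhibition of thallium flux through KCNK3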
KCNQ1 pot: potentiators or activators of KCNQ1 channel, primary screen, cell-based, thallium flux, high-throughput; CHO-K1 KCNQ1, thallium flux FluxOR fluorescence; active compounds read high; B-score at 10 µM; 310,000 tested, 0.35% active; AID 2648, 2010;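 active = fluorescence ratio B-score, a plate-corrected score, at least three library SD, with initial intensity B-score within 5 SD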
Target sequence (P51787 whole entry, looked up): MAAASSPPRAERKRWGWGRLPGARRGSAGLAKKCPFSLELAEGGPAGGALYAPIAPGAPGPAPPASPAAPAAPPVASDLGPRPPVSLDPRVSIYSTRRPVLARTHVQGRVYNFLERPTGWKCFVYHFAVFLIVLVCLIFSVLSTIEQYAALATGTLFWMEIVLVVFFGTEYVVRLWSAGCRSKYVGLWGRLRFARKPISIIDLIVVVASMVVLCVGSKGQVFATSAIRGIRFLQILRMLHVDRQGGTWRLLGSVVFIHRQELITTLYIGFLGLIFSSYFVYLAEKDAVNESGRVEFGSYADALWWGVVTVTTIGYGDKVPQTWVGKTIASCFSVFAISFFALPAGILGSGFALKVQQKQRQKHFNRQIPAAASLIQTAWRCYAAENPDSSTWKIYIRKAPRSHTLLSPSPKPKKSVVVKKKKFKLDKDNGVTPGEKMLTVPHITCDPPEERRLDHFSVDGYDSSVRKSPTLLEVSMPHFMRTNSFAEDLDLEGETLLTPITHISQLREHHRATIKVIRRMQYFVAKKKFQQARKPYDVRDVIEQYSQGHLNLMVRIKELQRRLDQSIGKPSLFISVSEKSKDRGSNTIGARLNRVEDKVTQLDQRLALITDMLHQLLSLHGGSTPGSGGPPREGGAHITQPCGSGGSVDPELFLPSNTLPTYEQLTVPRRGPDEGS
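Doses: Single concentration per compound, DMSO matched to controls | Test system: KCNQ1-transfected CHO-K1 cells | Timing: 90 min dye loading and 20 min compound exposure, both at room temperature | Measured by: Kinetic FluxOR thallium fluorescence, 10-s 1-Hz baseline, 110-s post-stimulus read | Medium: Assay buffer with matched DMSO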
KCNQ1 inh: inhibitors of human KCNQ1 channel, primary screen, cell-based, thallium flux, high-throughput; Potassium voltage-gated channel subfamily KQT member 1 (Homo sapiens), P51787; 310,000 tested, 1.3% active; B-score at 10 µM; CHO-K1 KCNQ1, FluxOR thallium flux fluorescence; active compounds read high;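 active = compounds whose thallium flux B-score, printed positive for inhibition, exceeds three library SD while starting fluorescence stays within three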;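 note: channel opened by potassium depolarization with thallium stimulus after 20 min compound exposure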
KCNK9 inh: KCNK9 potassium channel inhibitors, primary screen, HEK293 cells, thallium flux; Potassium channel subfamily K member 9 (Homo sapiens), Q9NPC2; FluxOR thallium flux fluorescence; active compounds read low; B-score at 10 µM; 310,000 tested, 1.2% active; AID 488922, 2010;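 active = ratio B-score over 3 SD below the library mean, with starting fluorescence within 5 SD of its mean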;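 note: negative B-score means less thallium flux so channel inhibition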
hERG protect: hERG rescue from dofetilide block, primary screen, cell-based, CHO-hERG, FluxOR thallium flux, dofetilide IC70 | Voltage-gated inwardly rectifying potassium channel KCNH2 (Homo sapiens), Q12809 | dofetilide IC70 present | activation (rescue from dofetilide block), less the hit threshold, % at 10 µM | 310,000 tested, 0.51% active;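 active = activation above the mean of controls blocked by dofetilide plus 5 SD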;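 note: thallium influx through hERG after potassium depolarization seen as dye fluorescence rise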
Kir21 block: inhibitors of mouse Kir2.1 inward-rectifier potassium channel. Inward rectifier potassium channel 2 (Mus musculus), P35561. HEK293-Kir2.1, FluxOR thallium flux fluorescence; active compounds read low. 310,000 tested, 0.85% active. B-score at 10 µM;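 active = fluorescence ratio B-score at or below minus 3 SD of library scores, with starting-brightness B-score within 2 SD, cut at about -4.2 in these data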;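 note: channel flux triggered by added potassium and thallium sulfate stimulus; B-score of peak minus minimum fluorescence over baseline after thallium stimulus; more negative B-score means stronger Kir2.1 block with less thallium influx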
KCNK3 confirm: retest of human KCNK3 channel inhibitors, confirmation, CHO cells, FluxOR thallium flux, triplicate | shares compounds with KCNK3 block | ratio percent of control, % at 10 µM | 2,400 tested, 99% active | FluxOR fluorescence; 0% buffer, 100% carvedilol maximal block;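 active = ratio percent of control, averaged over triplicates, above buffer control mean plus 5 SD, cut at about 64% in these data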;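 note: ratio is the fluorescence rise from min to max over baseline after thallium stimulus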
KCNK3 uninduced: thallium flux inhibition in non-induced cells, primary screen, counter-screen for KCNK3 inhibitor project, cell-based, non-induced KCNK3 line, FluxOR thallium, triplicate; shares compounds with KCNK3 block; AID 651747, 2012; 2,400 tested, 40% active; thallium flux ratio (lower = more inhibition) at 10 µM; non-induced KCNK3 parental cells; active compounds read low;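 active = thallium flux ratio, averaged over three wells, more than 5 SD below the buffer control mean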;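 note: host cells are CHO cells without KCNK3 induction; ratio is peak minus trough fluorescence over baseline then normalized to buffer controls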
The depositor's hits bear a star; i = inactive; nt = no result given. Sampled rows, rich in hits. Any-hit rate of the full collection: about 3.7%.

SMILES | KCNK3 block | KCNQ1 pot | KCNQ1 inh | KCNK9 inh | hERG protect | Kir21 block | KCNK3 confirm | KCNK3 uninduced
COCCn1c(SCC(=O)c2ccccc2)nc2ccccc2c1=O | i | i | i | i | -6 | 1.5 | nt | nt
O=C(c1cccc(N2C(=O)C3C4C=CC(C4)C3C2=O)c1)N1CCN(c2ccccc2Cl)CC1 (stereo not drawn) | i | i | i | i | -7 | 0.62 | nt | nt
CCc1ccccc1N(C)S(=O)(=O)c1ccc(-c2cc(C)no2)s1 | -9.9* | i | i | i | -6 | 0.97 | 113* | i
CC1CCN(c2ccccc2NC(=O)c2cc3ccccc3o2)CC1 | -9.7* | i | i | i | -12 | -1.2 | 106* | i
O=C1C=CC(=O)N1c1ccc2c(c1)C(NC(=O)C(F)(F)F)c1ccccc1-2 (stereo not drawn) | i | nt | nt | nt | nt | nt | nt | nt
COC(=O)COc1ccc(S(=O)(=O)Nc2ccc3c(c2)OCO3)cc1Cl | -9.7* | i | i | i | -18 | -1.2 | 98* | i
CCOC(=O)c1cc(-c2csc(COc3ccccc3)n2)on1 | i | i | i | i | -10 | 0.35 | nt | nt
C=CCc1cc(C)ccc1OCCCC(C(=O)OCC)C(=O)OCC | -12* | i | i | i | -9 | -1.2 | 101* | i
CC(C)c1nc(CNC(=O)C2CCC(=O)N(CCc3cccc(F)c3)C2)cs1 (stereo not drawn) | -11* | i | i | i | -4 | 0.45 | 77* | i
CCCN(c1nc(C)cc(OC)n1)S(=O)(=O)c1ccccc1 | -12* | i | i | i | -8 | -8.3* | 101* | i
COc1ccc(-n2c(Cc3ccccc3)nnc2SCC(=O)N2CCCc3ccccc32)cc1 | -12* | i | i | i | -3 | -2.9 | 87* | i
COc1ccccc1/C=N/NC(=O)c1cc2c(ccc3ccccc32)o1 | -12* | i | i | i | -26 | -2.6 | 85* | i
COc1ccccc1CNC(=O)COC(=O)c1cc(=O)[nH]c2ccccc12 | i | nt | nt | nt | nt | nt | nt | nt
COc1ccc(C(=O)NCCc2cc3c(OC)ccc(OC)c3[nH]c2=O)cc1OC | i | i | i | i | -14 | 0.01 | nt | nt
COc1cc2c(cc1NC(=O)c1ccc(C(C)(C)C)cc1)CCCC2 | -10* | i | i | i | 1 | 0.72 | 105* | i
Cc1ccsc1CN(C)C(=O)c1ccc(Oc2ccccc2)cc1 | -9.9* | i | i | -7.5* | -16 | -0.79 | 113* | i
C/C(=N\Nc1ccc(F)cc1F)c1cccs1 | nt | i | i | i | -9 | -0.15 | nt | nt
C/C(=N\NC(=O)c1cccc(Br)c1)c1ccc(Br)cc1 | i | i | i | i | -10 | -0.9 | nt | nt
CCN(Cc1ccc(OC)c(F)c1)C(=O)c1oc2ccccc2c1COC | -14* | i | i | i | -8 | -2.5 | 94* | i
CCn1c(SC)nnc1C1CCN(CC(=O)Nc2ccccc2N2CCOCC2)CC1 | i | i | i | i | -3 | -0.21 | nt | nt
COCCn1cnnc1SCC(=O)Nc1cccc(S(=O)(=O)N(C)c2ccccc2)c1 | i | i | i | i | -8 | -0.45 | nt | nt
Cc1ccc2cc(CN(Cc3ccccc3)Cc3nnnn3C3CCCC3)c(=O)[nH]c2c1 | -10* | i | i | i | -6 | 0.2 | 103* | 0.15*
O=S(=O)(Nc1ccc(-n2cnnn2)cc1)c1cccc(F)c1 | i | nt | nt | nt | nt | nt | nt | nt
Clc1cccc(OCc2nnc(-c3ccccc3Br)o2)c1 | -11* | i | i | i | -13 | 0.31 | 105* | i
CCOc1ccc(C(=O)Nc2cccc3cccnc23)cc1 | i | i | i | i | -7 | 1.3 | nt | nt
SMILES | KCNK3 block | KCNQ1 pot | KCNQ1 inh | KCNK9 inh | hERG protect | Kir21 block | KCNK3 confirm | KCNK3 uninduced
CCC(C)(c1ccc(C(=O)OC)s1)c1ccc(C(=O)OC)s1 | -9.1* | i | i | i | -7 | -2.1 | 119* | 0.14*
O=C(Nc1cccc(-c2nnc(-c3ccccc3)o2)c1)C1CC1 | -9.8* | i | i | i | -16 | -0.45 | 112* | i
COc1cc(NC(=O)CCS(=O)(=O)c2ccc3c(c2)n(C)c(=O)c(=O)n3C)cc(OC)c1 | i | i | i | i | -5 | 1.1 | nt | nt
NNC(=O)Cn1c(-c2nonc2N)nc2ccccc21 | i | i | i | i | -12 | 0.13 | nt | nt
COc1ccc(OCC(=O)Nc2cc(NC(=O)COc3ccc(OC)cc3)cc(C(=O)O)c2)cc1 | i | i | i | i | -4 | 1.1 | nt | nt
O=C(OCC#CCSc1nnc(-c2cccc3ccccc23)o1)c1cccc2[nH]ccc12 | i | nt | nt | nt | nt | nt | nt | nt
O=C(NCc1cccc(C(F)(F)F)c1)C1CCC(=O)N(C2CCCCCC2)C1 (stereo not drawn) | i | i | i | i | -8 | 1.3 | nt | nt
CN1CCN(C2Cc3cc(F)ccc3Sc3ccc(Cl)cc32)CC1 (stereo not drawn) | -10* | i | i | i | -14 | -1.8 | 114* | i
COc1ccc(NC(=O)c2ccc(-n3c(C)ccc3C)cc2)c(OC)c1 | -8.8* | i | i | i | -8 | -0.61 | 124* | i
Cc1nn(Cc2ccc(Cl)cc2)c(C)c1NC(=O)c1noc2c1CCc1ccccc1-2 | -8.7* | i | i | i | -8 | 0.39 | 117* | i
N#Cc1cc2c(nc1SCc1ccc(Cl)nc1)CCCCC2 | -11* | i | i | -7* | -14 | 2.1 | 116* | 0.16*

Source: PubChem BioAssay
